The text below walks through data of ChEMBL document CHEMBL1914413, “Using the pER8:GUS reporter system to screen for phytoestrogens from Caesalpinia sappan” (J Nat Prod, 2011).

In assay [1] the test system is Arabidopsis thaliana. Kind of assay: Estrogenic activity in transgenic Arabidopsis thaliana transfected with pER8:GUS plasmid assessed as beta-glucuronidase expression after 48 hrs using 4-methylumbelliferyl-beta-D-glucuronide by fluorometric assay. The format is functional. The gist of the method:
(§1)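 Transgenic Arabidopsis pER8:GUS plants are incubated with or without test compound. GUS expression is quantified by fluorometric assay. 17β-Estradiol is the positive control, run over 0.01–100 μM.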

The subject of assay [2] is MCF7. Kind of assay: Cytotoxicity against human MCF7 cells after 3 days by MTT assay. The format is functional, cell-based. Background: Formazan colour is commonly taken as a measure of viable cells.
In the next assay the test system is MDA-MB-231. Put plainly: Cytotoxicity against human MDA-MB-231 cells after 3 days by MTT assay. Type of assay: functional, cell-based.
In a further assay the test system is A549. Put plainly: Cytotoxicity against human A549 cells after 3 days by MTT assay. The format is functional, cell-based. The conditions noted are these: for IC50: A549, 72 h.
The subject of the next assay is Ca9-22. Put plainly: Cytotoxicity against human Ca9-22 cells after 3 days by MTT assay. The format is functional, cell-based. The conditions noted are these: for IC50: Ca9-22, 72 h.
For a further assay, the system named is Hep 3B2. Put plainly: (§2) Cytotoxicity against human Hep3B cells after 3 days by MTT assay. The format is functional, cell-based.
A further assay concerns HepG2. Kind of assay: Cytotoxicity against human HepG2 cells after 3 days by MTT assay. Type of assay: functional, cell-based.
In assay [3] the test system is MCF7. Kind of assay: Estrogenic activity in human ER-positive MCF7 cells assessed as secreted alkaline phosphatase activity at 20 uM after 48 hrs by phospha-light reporter chemiluminescence assay. Type of assay: functional, cell-based.
The subject of assay [4] is Arabidopsis thaliana. Put plainly: Estrogenic activity in transgenic Arabidopsis thaliana transfected with pER8:GUS plasmid assessed as beta-glucuronidase expression at 150 to 280 uM after 48 hrs using 4-methylumbelliferyl-beta-D-glucuronide by fluorometric assay. The format is functional, organism-based. An outline of the steps: as §1
Assay [5] relates to Arabidopsis thaliana. Kind of assay: Estrogenic activity in transgenic Arabidopsis thaliana transfected with pER8:GUS plasmid assessed as beta-glucuronidase expression at 500 uM after 48 hrs using 4-methylumbelliferyl-beta-D-glucuronide by fluorometric assay. The format is functional, organism-based. An outline of the steps: as §1
Assay [6] concerns MCF7. Kind of assay: Estrogenic activity in human ER-positive MCF7 cells assessed as secreted alkaline phosphatase activity after 48 hrs by phospha-light reporter chemiluminescence assay. Type of assay: functional, cell-based.
In assay [7] the test system is MCF7. Kind of assay: Antiestrogenic activity in human ER-positive MCF7 cells assessed as inhibition of 17beta estradiol-induced secreted alkaline phosphatase activity at 20 nM after 48 hrs by phospha-light reporter chemiluminescence assay. The format is functional, cell-based.
For assay [8], the system named is MCF7. Kind of assay: Antiestrogenic activity in human ER-positive MCF7 cells assessed as inhibition of 17beta estradiol-induced secreted alkaline phosphatase activity at 2 nM after 48 hrs by phospha-light reporter chemiluminescence assay. The format is functional, cell-based.
Assay [9] in a line: as §2. Type of assay: functional, cell-based, Hep 3B2. The note with it: 72 h.
Assay [10] has as its system MCF7. Put plainly: Antiestrogenic activity in human ER-positive MCF7 cells assessed as inhibition of 17beta estradiol-induced cell proliferation at 1 to 20 uM after 48 hrs by MTT assay. Type of assay: functional, cell-based.
The subject of assay [11] is MCF7. Kind of assay: Antiestrogenic activity in human ER-positive MCF7 cells assessed as inhibition of 17beta estradiol-induced secreted alkaline phosphatase activity at 1 to 20 uM after 48 hrs by phospha-light reporter chemiluminescence assay. Type of assay: functional, cell-based.
Assay [12] deals with MCF7. Put plainly: Estrogenic activity in human ER-positive MCF7 cells assessed as secreted alkaline phosphatase activity at 0.01 nM after 48 hrs by phospha-light reporter chemiluminescence assay. Type of assay: functional, cell-based.

As usually defined, the IC50 is the concentration at which inhibition is half-maximal.

Activity calls are given as the source filed them. The calls are words filed in the database; no cut-off is given here.

Consider `O=c1c(O)coc2cc(O)ccc12`, for which, in the assay on Arabidopsis thaliana [1], the MAC was 8.8 µM. Besides, the result in the assay on MCF7 [2], with MDA-MB-231, in the assay on A549, in the assay on Ca9-22, in the assay on Hep 3B2 and with HepG2 was inactive. Besides, the outcome with MCF7 [3] was Active.

Consider `Oc1ccc(C[C@@]2(O)COc3cc(O)ccc3[C@@H]2O)cc1`, for which the result in the assay with Arabidopsis thaliana [4], in the assay on MCF7 [2], in the assay with MDA-MB-231, with A549, with Ca9-22 and in the assay on Hep 3B2 was inactive. In addition, in the assay with HepG2, the result was inactive. In addition, in the assay with Arabidopsis thaliana [5], the result was Active.

`O=C1c2ccc(O)cc2OC[C@]1(O)Cc1ccc(O)cc1`: the MAC with Arabidopsis thaliana [1] was 10.9 µM. For the same molecule, the outcome in the assay on MCF7 [2], in the assay with MDA-MB-231, in the assay on A549, in the assay with Ca9-22, in the assay with Hep 3B2 and with HepG2 was inactive. Also, the result in the assay on MCF7 [3] was Active. In the assay with MCF7 [6], the Activity entry was “Dose-dependent effect”.

In the case of `CC/C(=C(\c1ccccc1)c1ccc(OCCN(C)C)cc1)c1ccccc1`, the inhibition result in the assay with MCF7 [7] was “Active”.

On to `O=C(c1ccc(OCCN2CCCCC2)cc1)c1c(-c2ccc(O)cc2)sc2cc(O)ccc12`, for which the inhibition entry in the assay with MCF7 [8] was “Active”.

In the case of `Oc1ccc(C[C@@]2(O)COc3cc(O)ccc3[C@H]2O)cc1`, the outcome in the assay on Arabidopsis thaliana [4], in the assay on MCF7 [2], with MDA-MB-231, in the assay with A549, in the assay on Ca9-22 and in the assay on Hep 3B2 was inactive. Also, the outcome in the assay on HepG2 was inactive. For the same molecule, the result in the assay with Arabidopsis thaliana [5] was Active.

Turning to `COc1cc(O)ccc1C(=O)/C=C/c1ccc(O)cc1`, the MAC in the assay with Arabidopsis thaliana [1] worked out at 2.8 µM. For the same molecule, the half-maximal inhibitory concentration (IC50) with MCF7 [2] (MCF7, 72 h) was 51.4 µM; in the assay on MDA-MB-231 (MDA-MB-231, 72 h) it was 44.4 µM; in the assay on A549, 32.6 µM; in the assay with Ca9-22 it was 57.6 µM; in assay [9], 17.9 µM; in the assay with HepG2 (HepG2, 72 h), 7.37 µM. For the same molecule, the result in the assay on MCF7 [3] was Active.

Turning to `O=C1c2ccc(O)cc2OC[C@@H]1Cc1ccc(O)c(O)c1`, in the assay on Arabidopsis thaliana [1], the MAC came out at 2.7 µM. Further, the outcome with MCF7 [2], with MDA-MB-231, in the assay with A549, with Ca9-22, in the assay on Hep 3B2 and with HepG2 was inactive. The result in the assay on MCF7 [3] was Active. The Activity entry in the assay on MCF7 [6] is “Dose-dependent effect”.

On to `O=C1C=C2CC3(O)COc4cc(O)ccc4C3=C2C=C1O` (configuration not stated) [BRAZILEIN], for which the inhibition result with MCF7 [10] and in the assay on MCF7 [11] was “Active” each time. The result with Arabidopsis thaliana [4] and with MCF7 [3] was inactive. Also, the outcome with Arabidopsis thaliana [5] was Active. In assay [9], this molecule gave an IC50 of 12 µM.

With `Oc1ccc2c(c1)OC[C@]1(O)Cc3cc(O)c(O)cc3[C@H]21` [BRAZILIN], the inhibition result in the assay on MCF7 [10] and in the assay on MCF7 [11] was “Active” in each case. Further, the outcome with Arabidopsis thaliana [4] and in the assay on MCF7 [3] was inactive. In the assay on Arabidopsis thaliana [5], the outcome was Active. The molecule also showed an IC50 in assay [9] of 15.9 µM.

In turn, `COc1cccc2c1C(=O)c1c(O)c3c(c(O)c1C2=O)C[C@@](O)(C(=O)CO)C[C@@H]3O[C@H]1C[C@H](N)[C@H](O)[C@H](C)O1` [DOXORUBICIN] gave an IC50 in [9] of 1.03 µM.

Regarding `C[C@]12CC[C@@H]3c4ccc(O)cc4CC[C@H]3[C@@H]1CC[C@@H]2O`, the Activity result in the assay with Arabidopsis thaliana [1] was “Dose-dependent effect”. For the same molecule, the result in the assay on MCF7 [12] was Active.

In the case of `CC1(C)O[C@H]2c3ccc(O)cc3OC[C@@]2(Cc2ccc(O)c(O)c2)O1`, the outcome with Arabidopsis thaliana [4], with MCF7 [2], in the assay with MDA-MB-231, in the assay with A549, in the assay on Ca9-22 and with Hep 3B2 was inactive. Besides, the outcome in the assay with HepG2 was inactive. Further, the outcome in the assay with Arabidopsis thaliana [5] and in the assay with MCF7 [3] was Active.

Consider `O=C1c2ccc(O)cc2OC[C@@H]1O`, for which the outcome in the assay with Arabidopsis thaliana [4], with MCF7 [2], in the assay on MDA-MB-231, with HepG2 and in the assay on MCF7 [3] was inactive. Also, in the assay on Arabidopsis thaliana [5], the result was Active. Moreover, the IC50 came to 80.7 µM in the assay with A549, 62.2 µM with Ca9-22 and 47.2 µM in [9].

`O=c1c(-c2ccc(O)cc2)coc2cc(O)cc(O)c12`: the Activity result in the assay with MCF7 [6] was “Dose-dependent effect”. The inhibition result in the assay with MCF7 [11] was “Active”.
